Experimental data taken from ChEMBL document CHEMBL4014339, “Discovery of 1,4-Benzodiazepine-2,5-dione (BZD) Derivatives as Dual Nucleotide Binding Oligomerization Domain Containing 1/2 (NOD1/NOD2) Antagonists Sensitizing Paclitaxel (PTX) To Suppress Lewis Lung Carcinoma (LLC) Growth in Vivo” (J Med Chem, 2017).

Columns and labels:
[1] = molecular target: T1, Nucleotide-binding oligomerization domain-containing protein 2 (Homo sapiens, UniProt Q9HC29); assay: Inhibition of human NOD2 expressed in HEK293 cells assessed as suppression of MDP-stimulated JNK phosphorylation preincubated for 1 hr followed by MDP stimulation measured after 1 hr by Western blot analysis
T1 sequence (Q9HC29 whole entry, the tested form may be a part): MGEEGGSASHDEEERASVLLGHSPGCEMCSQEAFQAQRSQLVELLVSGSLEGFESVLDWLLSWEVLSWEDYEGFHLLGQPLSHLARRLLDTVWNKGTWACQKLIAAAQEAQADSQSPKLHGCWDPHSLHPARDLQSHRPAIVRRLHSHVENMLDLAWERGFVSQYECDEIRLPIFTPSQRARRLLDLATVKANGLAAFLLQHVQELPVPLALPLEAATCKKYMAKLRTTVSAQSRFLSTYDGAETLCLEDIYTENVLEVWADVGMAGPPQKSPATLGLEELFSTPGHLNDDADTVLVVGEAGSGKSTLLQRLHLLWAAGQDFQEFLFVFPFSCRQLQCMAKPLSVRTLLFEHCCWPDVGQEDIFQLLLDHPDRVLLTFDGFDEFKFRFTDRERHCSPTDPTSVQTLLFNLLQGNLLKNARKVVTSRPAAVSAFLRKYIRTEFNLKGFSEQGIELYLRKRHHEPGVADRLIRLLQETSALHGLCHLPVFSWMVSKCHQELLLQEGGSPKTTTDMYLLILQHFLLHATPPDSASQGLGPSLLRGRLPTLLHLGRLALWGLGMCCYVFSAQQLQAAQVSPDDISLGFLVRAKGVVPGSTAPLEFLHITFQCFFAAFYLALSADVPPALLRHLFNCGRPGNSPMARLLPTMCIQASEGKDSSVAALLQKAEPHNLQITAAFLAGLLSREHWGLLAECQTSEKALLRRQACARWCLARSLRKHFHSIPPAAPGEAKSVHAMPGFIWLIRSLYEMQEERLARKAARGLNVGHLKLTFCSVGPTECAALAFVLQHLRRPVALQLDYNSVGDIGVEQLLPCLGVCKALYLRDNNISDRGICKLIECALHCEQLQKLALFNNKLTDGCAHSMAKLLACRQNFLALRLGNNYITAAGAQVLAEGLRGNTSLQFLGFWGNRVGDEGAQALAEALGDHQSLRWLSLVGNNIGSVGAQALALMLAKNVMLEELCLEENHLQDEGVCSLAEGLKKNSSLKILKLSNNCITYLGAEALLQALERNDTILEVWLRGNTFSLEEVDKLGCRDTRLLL

[2] = molecular target: T1, Nucleotide-binding oligomerization domain-containing protein 2; assay: Antagonist activity at human NOD2 expressed in HEK-Blue cells assessed as inhibition of MDP-stimulated cell activation preincubated for 3 hrs followed by MDP addition measured after 20 hrs by SEAP reporter gene assay; format: cell-based
How it was run: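 HEK-Blue hNOD1 or hNOD2 cells preincubated with compound 3 h, then stimulated 20 h with C12-iE-DAP 50 ng/mL (NOD1) or MDP 100 ng/mL (NOD2); SEAP in supernatant quantified. Primary screen at 10 μM, hits repeated in triplicate; IC50 from dose-response, mean ± SD (n = 3), only for compounds reaching ≥50% inhibition at the screening concentration.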

CCCNC(=O)CC[C@H]1NC(=O)c2cc(Oc3cccc(N(C)C)c3)c(NC(=O)COCc3ccccc3)cc2NC1=O
inhibition [1]: Dose-dependent effect
IC50 [2]: 4.16 µM
